Drawing on ChEMBL document CHEMBL1145116, “Imidazo[1,2-b]pyridazines, novel nucleus with potent and broad spectrum activity against human picornaviruses: design, synthesis, and biological evaluation” (J Med Chem, 2003), this text covers TC50 and IC50 for twelve molecules.

Structures are written as SMILES. Converted amounts (≈) assume the structure as drawn. A value given as a limit tells only on which side of the number the result lay.

Experiment [1] has as its system rhinovirus B14. As to the kind of experiment: (§1) Cytopathic effect was evaluated against rhino virus usingCPE/XTT assay. In kind it is functional, human rhinovirus14. The gist of the method:
(§2)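 HeLa cells were seeded at 10 000 per well in medium 199 with 5% FBS and grown overnight at 37 °C. Surviving cells were read with XTT (0.4 mg/mL) plus PMS after 3-4 h at 37 °C. IC50 (CPE inhibition) and TC50 (versus a no-drug, no-virus control) came from the linear portion of the dose–response curves.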

In the next experiment the test system is rhinovirus A16. As to the kind of experiment: Broad spectrum antiviral activity was evaluated against HRV-16. The following applies: Rhinovirus A. In kind it is functional, organism-based.
The next experiment has as its system Coxsackievirus B3. As to the kind of experiment: Broad spectrum antiviral activity was evaluated against CB3. The following applies: Enterovirus B. In kind it is functional, organism-based, and coxsackievirus b3.
The subject of experiment [2] is Coxsackievirus A21. Kind of experiment: Broad spectrum antiviral activity was evaluated against coxsackievirus A21 mouse muscle adapted (CA21M). In kind it is functional, organism-based. The following applies: Enterovirus C, Muscle tissue.
Experiment [3] concerns Coxsackievirus A21. As to the kind of experiment: Broad spectrum antiviral activity was evaluated against CA21C. In kind it is functional, organism-based. The following applies: Enterovirus C.
Another experiment deals with Human rhinovirus 1A. As to the kind of experiment: Broad spectrum antiviral activity was evaluated against HRV-1A. In kind it is functional, organism-based, human rhinovirus1a.
Experiment [4] has as its system rhinovirus B14. Kind of experiment: (§3) Antiviral activity was evaluated against rhino virus using PRA assay. The following applies: Rhinovirus B. In kind it is functional, organism-based, human rhinovirus14. The gist of the method: (§4)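 Rhinovirus 14 was adsorbed for 1 h at room temperature onto confluent H-HeLa monolayers grown in medium 199 with 10% FBS. Cells were overlaid with agarose and growth medium (5% FBS) containing compound in DMSO (final DMSO 0.01%), then held at 37 °C under CO2 until plaques appeared in DMSO controls. Plates were formalin-fixed, crystal-violet stained and plaques counted, with duplicate wells averaged. IC50/IC90 were computed by Reed–Muench.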

The next experiment deals with rhinovirus A2. As to the kind of experiment: Broad spectrum antiviral activity was evaluated against HRV-2. In kind it is functional, organism-based, human rhinovirus2. The conditions noted are these: Rhinovirus A.
In the next experiment the test system is Poliovirus 1. As to the kind of experiment: Broad spectrum antiviral activity was evaluated against PV1. In kind it is functional, organism-based. The conditions noted are these: Enterovirus C.
For experiment [5], the system named is Human rhinovirus sp. The description is as §1. In kind it is functional, human rhinovirus14. The gist of the method:
as §2

For experiment [6], the system named is Human rhinovirus sp. Described as §3. In kind it is functional, organism-based, human rhinovirus14. The method, boiled down: as §4

As a reminder, the IC50 is the concentration that inhibits the measured activity by half. Lower therefore signals greater potency in that assay. For `Nc1nc2ccc(/C(=N/O)c3ccccc3)nn2c1-c1ccccc1`, the TC50 in the experiment with rhinovirus B14 [1] is over 10 µg/mL. For the same molecule, the IC50 in the experiment with rhinovirus A16 was determined as 0.06 µg/mL (≈ 0.182 µM); in the experiment with Coxsackievirus B3, 0.05 µg/mL (≈ 0.152 µM); with Coxsackievirus A21 [2] it was 0.02 µg/mL (≈ 0.0607 µM); in the experiment with Coxsackievirus A21 [3], 0.04 µg/mL (≈ 0.121 µM); in the experiment with Human rhinovirus 1A it was 0.05 µg/mL (≈ 0.152 µM); in the experiment on rhinovirus B14 [4] it was 0.04 µg/mL (≈ 0.121 µM). Further, the IC50 turned out to be 0.03 µg/mL (≈ 0.0911 µM) with rhinovirus A2 and 0.04 µg/mL (≈ 0.121 µM) in the experiment on Poliovirus 1.
As to `Nc1nc2ccc(/C(=N/O)c3ccccc3)nn2c1-c1ccc(F)cc1`, in the experiment with Human rhinovirus sp. [5], the TC50 is over 10 µg/mL. For the same molecule, the IC50 in the experiment on Human rhinovirus sp. [6] was 0.05 µg/mL (≈ 0.144 µM).
Consider `CNC(=O)/C=C(/c1ccccc1)c1ccc2nc(N)c(-c3ccc(F)cc3)n2n1`, for which the IC50 in the experiment on rhinovirus B14 [4] is over 10 µg/mL.
In turn, `CNC(=O)/C=C(/c1ccc(OC)cc1)c1ccc2nc(N)c(-c3ccc(F)cc3)n2n1` showed a TC50 in the experiment on rhinovirus B14 [1] of over 10 µg/mL. For the same molecule, the IC50 in the experiment on rhinovirus B14 [4] was 4.2 µg/mL (≈ 10.1 µM).
The corresponding values for `Nc1nc2ccc(/C(=N/Nc3ccccc3)c3ccccc3)nn2c1-c1ccc(F)cc1` are over 10 µg/mL and over 10 µg/mL.
The matching figures for `CNC(=O)/C=C(\c1ccccc1)c1ccc2nc(N)c(-c3ccc(F)cc3)n2n1`: 4.06 µg/mL (≈ 10.5 µM) and 0.11 µg/mL (≈ 0.284 µM).
With `CC(C)S(=O)(=O)n1c(N)nc2ccc(/C(=N/O)c3ccccc3)cc21` [ENVIROXIME], in the experiment with Human rhinovirus sp. [6], 0.05 µg/mL (≈ 0.139 µM) corresponded to half-maximal inhibition (IC50).
Regarding `CNC(=O)/C=C(\c1ccc(C)cc1)c1ccc2nc(N)c(-c3ccc(F)cc3)n2n1`, the TC50 with rhinovirus B14 [1] was over 10 µg/mL. The molecule also showed a 50% inhibitory concentration (IC50) with rhinovirus B14 [4] of 0.23 µg/mL (≈ 0.573 µM).
Take `CCOC(=O)/C=C(\c1ccccc1)c1ccc2nc(N)c(-c3ccc(F)cc3)n2n1`: the IC50 with rhinovirus B14 [4] was over 10 µg/mL.
In turn, `CNC(=O)/C=C(\c1ccc(OC)cc1)c1ccc2nc(N)c(-c3ccc(F)cc3)n2n1` came in with a TC50 with rhinovirus B14 [1] of over 10 µg/mL. The same molecule yielded a half-maximal inhibitory concentration (IC50) in the experiment with rhinovirus B14 [4] of 0.6 µg/mL (≈ 1.44 µM).
The matching figures for `CNC(=O)/C=C(/c1ccc(C)cc1)c1ccc2nc(N)c(-c3ccc(F)cc3)n2n1`: over 10 µg/mL and over 10 µg/mL.
`Nc1nc2ccc(C(=O)c3ccccc3)nn2c1-c1ccccc1` came in with an IC50 with Human rhinovirus sp. [6] of 7.19 µg/mL (≈ 22.9 µM).
